The source made the active and inactive calls. No cut-off for these calls is given here.
Legend:
[1] = Drug metabolism in Sprague-Dawley rat feces assessed as 1-(5'-allyl-2'-hydroxy-6-((2S,3R,4S,5S,6R)-3,4,5-trihydroxy-6-(hydroxymethyl)tetrahydro-2H-pyran-2-yloxy)biphenyl-3-yl)prop-2-en-1-one formation at 100 mg/kg, po by UPLC-IT-TOF-MS analysis; format: ADME, organism-based; conditions: in vivo
Summary of the method: (§1)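 Rats (n = 6) housed in metabolic cages received 100.0 mg/kg orally; controls received 0.5% CMC-Na. Plasma, urine and faeces were collected and analyzed by LC-IT-TOF-MS on a C18 column at 30 °C. Gradient 5–100% acetonitrile with 0.05% formic acid over 18 min at 0.2 mL/min; positive and negative ion MS/MS.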

[2] = Drug metabolism in Sprague-Dawley rat urine assessed as 2S,3S,4S,5R,6S)-6-(5,5'-diallyl-2'-((2S,3R,4S,5S,6R)-3,4,5-trihydroxy-6-(hydroxymethyl)tetrahydro-2H-pyran-2-yloxy)biphenyl-2-yloxy)-3,4,5-trihydroxytetrahydro-2H-pyran-2-carboxylic acid formation at 100 mg/kg, po by UPLC-IT-TOF-MS analysis; format: ADME, organism-based; conditions: in vivo
Summary of the method: (§2)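 Male/unspecified SD rats (n = 6) housed individually in metabolic cages, dosed orally at 100.0 mg/kg; controls given 0.5% CMC-Na orally. Plasma, urine and faeces collected. LC-IT-TOF-MS on C18 column at 30 °C, formic acid (0.05%) water/acetonitrile gradient 5–100% B over 18 min, 0.2 mL/min; positive and negative ion modes with automatic MS/MS.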

Rattus norvegicus [3] = assay: Toxicity in Sprague-Dawley rat assessed as change in sensory nervous system responses at 2000 mg/kg, po measured continuously for first 4 hrs followed by measured every hour for next 24 hrs and at 6 hrs intervals for following 48 hrs post dose; format: organism-based; conditions: in vivo
Summary of the method: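 Followed OECD 425 in adult SD rats (180–220 g), three groups of six. Vehicle control received 0.5% CMC-Na orally; separate male and female groups received 2000 mg/kg orally. Endpoints observed: behaviour, breathing, cutaneous effects, sensory nervous system responses, gastrointestinal effects and deaths.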

[4] = Drug metabolism in Sprague-Dawley rat feces assessed as (2S,3R,4S,5S,6R)-2-(5'-allyl-2'-hydroxy-5-(1-hydroxyallyl)biphenyl-2-yloxy)-6-(hydroxymethyl)tetrahydro-2H-pyran-3,4,5-triol formation at 100 mg/kg, po by UPLC-IT-TOF-MS analysis; format: ADME, organism-based; conditions: in vivo; summary of the method: as §1
[5] = Drug level in Sprague-Dawley rat feces at 100 mg/kg, po by UPLC-IT-TOF-MS analysis; format: ADME, organism-based; conditions: in vivo; summary of the method: as §1
Mus musculus [6] = assay: Increase in ratio of 3,4-dihydroxyphenylacetic acid and 4-hydroxy-3-methoxyphenylacetic acid to dopamine level in Kunming mouse hypothalamus at 40 mg/kg, po treated for 7 days by HPLC-ECD analysis; format: functional, organism-based
Summary of the method: (§3)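 Male Kunming mice (18–20 g) given vehicle or 40 mg/kg for 7 days, then killed by cervical dislocation. Frontal cortex, hippocampus, striatum, hypothalamus and thalamus dissected on ice, homogenized in ice-cold 0.2 M perchloric acid with 0.1 mM EDTA, centrifuged 15,000 rpm, 20 min, 4 °C. Supernatant analysed by HPLC-ECD at +0.50 V; phosphate/octanesulfonate mobile phase pH 3.0 with 12% methanol. Levels in ng/g, mean ± SEM.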

[7] = Drug metabolism in Sprague-Dawley rat feces assessed as (2S,3S,4S,5R,6S)-6-(5'-allyl-5-(1-hydroxyallyl)-2'-((2S,3R,4S,5S,6R)-3,4,5-trihydroxy-6-(hydroxymethyl)tetrahydro-2H-pyran-2-yloxy)biphenyl-2-yloxy)-3,4,5-trihydroxytetrahydro-2H-pyran-2-carboxylic acid formation at 100 mg/kg, po by UPLC-IT-TOF-MS analysis; format: ADME, organism-based; conditions: in vivo; summary of the method: as §1
[8] = Drug metabolism in Sprague-Dawley rat plasma assessed as (2S,3S,4S,5R,6S)-6-(5,5'-diallyl-2'-methoxybiphenyl-2-yloxy)-3,4,5-trihydroxytetrahydro-2H-pyran-2-carboxylic acid formation at 100 mg/kg, po by UPLC-IT-TOF-MS analysis; format: ADME, organism-based; conditions: in vivo; summary of the method: as §1
[9] = Drug metabolism in Sprague-Dawley rat plasma assessed as 5,5'-bis(1-hydroxyallyl)biphenyl-2,2'-diol formation at 100 mg/kg, po by UPLC-IT-TOF-MS analysis; format: ADME, organism-based; conditions: in vivo; summary of the method: as §2
[10] = Drug metabolism in Sprague-Dawley rat feces assessed as (2S,3S,4S,5R,6S)-6-(5-acryloyl-2'-hydroxy-5'-(1-hydroxyallyl)biphenyl-2-yloxy)-3,4,5-trihydroxytetrahydro-2H-pyran-2-carboxylic acid formation at 100 mg/kg, po by UPLC-IT-TOF-MS analysis; format: ADME, organism-based; conditions: in vivo; summary of the method: as §1
Rattus norvegicus [11] = assay: Toxicity in Sprague-Dawley rat assessed as irritation at 2000 mg/kg, po measured over 4 hrs; format: organism-based; conditions: in vivo
Summary of the method: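 Acute oral toxicity run per OECD 425 in adult SD rats (180–220 g). Six animals per group: vehicle control (0.5% CMC-Na, oral), male rats and female rats each dosed orally at 2000 mg/kg. Animals were watched continuously for the first 4 h for behavior, breathing, cutaneous signs (irritation, ulceration, caustic injury, skin rashes), sensory nervous and gastrointestinal effects. Later checks were hourly for 24 h, then every 6 h for 48 h.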

[12] = Drug metabolism in Sprague-Dawley rat plasma assessed as 5,5'-diallyl-2'-((2S,3R,4S,5S,6R)-3,4,5-trihydroxy-6-(hydroxymethyl)tetrahydro-2H-pyran-2-yloxy)biphenyl-2-yl hydrogen sulfate formation at 100 mg/kg, po by UPLC-IT-TOF-MS analysis; format: ADME, organism-based; conditions: in vivo; summary of the method: as §2
[13] = Drug metabolism in Sprague-Dawley rat urine assessed as 5,5'-bis(1-hydroxyallyl)biphenyl-2,2'-diol formation at 100 mg/kg, po by UPLC-IT-TOF-MS analysis; format: ADME, organism-based; conditions: in vivo; summary of the method: as §2
Mus musculus [14] = assay: Increase in ratio of 5-hydroxyindole-3-acetic acid to 5-hydroxytryptamine level in Kunming mouse frontal cortex at 40 mg/kg, po treated for 7 days by HPLC-ECD analysis; format: functional, organism-based; summary of the method: as §3
Mus musculus [15] = assay: Increase in 5-hydroxyindole-3-acetic acid level in Kunming mouse hippocampus at 40 mg/kg, po treated for 7 days by HPLC-ECD analysis; format: functional, organism-based; summary of the method: as §3

## C=CCc1ccc(O)c(-c2cc(CC=C)ccc2O[C@@H]2O[C@H](CO)[C@@H](O)[C@H](O)[C@H]2O)c1
[1]
  Drug metabolism: Metabolite_Notdetected
[2]
  Drug metabolism: Metabolite_Detected
Rattus norvegicus [3]
  Activity: Non-Toxic
[4]
  Drug metabolism: Metabolite_Notdetected
[5]
  Drug uptake: Not Active
Mus musculus [6]
  Activity: Active
[7]
  Drug metabolism: Metabolite_Detected
[8]
  Drug metabolism: Metabolite_Notdetected
[9]
  Drug metabolism: Metabolite_Notdetected
[10]
  Drug metabolism: Metabolite_Notdetected
Rattus norvegicus [11]
  Activity: Non-Toxic
[12]
  Drug metabolism: Metabolite_Notdetected
[13]
  Drug metabolism: Metabolite_Detected
Mus musculus [14]
  Activity: Active
Mus musculus [15]
  Activity: Active
